Screening data as filed in PubChem BioAssay.
NR2E3 ag-1 – agonists of human NR2E3 nuclear receptor; Q9Y5X4; CHO-S Gal4-NCOR/VP16-NR2E3 two-hybrid, luciferase; inhibition of corepressor binding, % at 3.98 µM; 360,000 compounds, 0.35% hits; AID 602229;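 active = inhibition above the mean of all tested compounds plus 3 SD, cut at about 70% in these data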;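 note: 0% = DMSO with NR2E3 transfected cells and 100% = cells lacking NR2E3 construct; higher means lower luciferase signal from less NR2E3 corepressor binding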
NR2F2 inh – inhibitors of human COUP-TFII (NR2F2) | P24468 | HEK293T NGFI-A luciferase reporter, luminescence | AID 686940 | inhibition, % at 8.6 µM | 370,000 compounds, 0.7% hits;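 active = inhibition above a per-plate cutoff, mean inhibition of test wells between control levels plus 3 SD, cut at about 38% in these data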;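 note: cells cotransfected with COUP-TFII expression vector driving the NGFI-A reporter; 0% = median of COUP-TF2 test wells and 100% = reporter-only cells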
Target sequence (P24468 whole entry, looked up): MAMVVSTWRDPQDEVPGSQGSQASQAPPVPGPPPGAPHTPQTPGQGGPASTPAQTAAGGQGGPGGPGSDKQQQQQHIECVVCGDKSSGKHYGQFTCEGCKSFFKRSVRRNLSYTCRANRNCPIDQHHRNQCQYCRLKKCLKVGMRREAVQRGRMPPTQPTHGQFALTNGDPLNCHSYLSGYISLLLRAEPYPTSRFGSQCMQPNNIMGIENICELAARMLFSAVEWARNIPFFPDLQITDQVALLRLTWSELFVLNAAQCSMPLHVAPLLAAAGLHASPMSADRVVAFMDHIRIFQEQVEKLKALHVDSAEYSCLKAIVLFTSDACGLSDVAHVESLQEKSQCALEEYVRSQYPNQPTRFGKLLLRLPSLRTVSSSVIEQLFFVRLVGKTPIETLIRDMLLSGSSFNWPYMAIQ
NR2E3 ag-2 – activates human photoreceptor nuclear receptor NR2E3; 320,000 compounds, 0.12% hits; GST-NR2E3/biotin-RetCOR TR-FRET, 1536-well; inhibition of corepressor binding, % at 4.78 µM; Q9Y5X4;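 active = percent inhibition above the cutoff of mean plus 3 SD of all tested compounds, set per screening campaign, cut at about 20% in these data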;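 note: 0% = DMSO wells and 100% = biotin wells as full block of FRET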
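System: GST-tagged NR2E3 plus biotinylated RetCOR corepressor; Amount: 1.35 nM GST-tagged NR2E3 final; Dosing: single nominal compound dose of 4.8 µM; Schedule: 5 h incubation at 4 °C; Technique: TR-FRET with europium anti-GST and streptavidin-D2, 340 nm excitation; Controls: biotin wells as high control, 0.6% DMSO wells as low control.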
SMARCA2 activ – increases SMARCA2 function in MMTV reporter cells. MG213 cells, MMTV-luciferase reporter, dexamethasone, overnight. activation, % at 9.1 µM. 370,000 compounds, 1% hits; in the data active = activation above about 7.8%;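 note: 0% = vehicle wells and 100% = reference activator wells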
GalR3 antag – blocks the human galanin receptor 3; 360,000 compounds, 0.44% hits; AID 651719; HEK293 GalR3-CNG cAMP membrane potential fluorescence; galR3 body fused to GalR1 C-terminus; inhibition, % at 3 µM;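 active = inhibition above the screen-wide average plus 3 SD, cut at about 13% in these data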;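 note: forskolin and galanin both at EC90 stimulate the cells; cAMP rise reported by CNG channel membrane potential dye signal; 0% = forskolin plus galanin with DMSO and 100% = forskolin alone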
Target sequence (O60755 1-299 limits assumed): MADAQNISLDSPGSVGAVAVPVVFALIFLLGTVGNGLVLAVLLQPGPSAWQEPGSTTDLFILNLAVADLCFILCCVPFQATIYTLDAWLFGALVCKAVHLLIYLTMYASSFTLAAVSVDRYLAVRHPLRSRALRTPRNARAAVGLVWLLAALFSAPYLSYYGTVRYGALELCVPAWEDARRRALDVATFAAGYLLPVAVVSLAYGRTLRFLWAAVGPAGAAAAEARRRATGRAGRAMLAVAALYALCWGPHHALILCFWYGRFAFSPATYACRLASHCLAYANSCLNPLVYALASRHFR
SMARCA2 conf – SMARCA2 activation, confirmation screen; shares compounds with SMARCA2 activ; MG213 cells, MMTV-luciferase with dexamethasone, luminescence, overnight; MG213 cells expressing E1A, Rb sequestered; DMSO wells 0%, reference activator 100%; activation, % at 9.1 µM; 3,500 compounds, 30% hits; AID 652260;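 active = activation above its plate's cutoff, the mean activation of tested wells plus 3 SD, cut at about 7.9% in these data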
GAL4-VP16 Luc – activates GAL4-VP16 luciferase, flagging SMARCA2 activator hits; 3,500 compounds, 41% hits; shares compounds with SMARCA2 activ; HEK293 GAL4-VP16 pG5luc reporter, luciferase luminescence; scaled: DMSO wells 0%, SAHA wells 100%; AID 686939; activation, % at 9.1 µM;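 active = activation above the solvent-only control well mean plus 3 SD, averaged across control plates, cut at about 5.2% in these data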
An asterisk follows results filed as active. A selection: hits, their analogues and other compounds. The true share with any hit is near 2.2%.

Results for O=C(Nc1nc2ccc(F)cc2s1)C1=COCCO1 ?
NR2E3 ag-1: -70; NR2F2 inh: 12; NR2E3 ag-2: 3; SMARCA2 activ: 2; GalR3 antag: -5

Results for COC(=O)[C@]12C[C@H](CC(=O)NCCCN3CCCC3=O)C(=O)N(CCC3=CCCCC3)C1=C[C@H](C(C)C)O[C@@H]2C1CC1 ?
NR2F2 inh: -4; SMARCA2 activ: -3

How did COc1ccc(C(CC(=O)Nc2nccs2)n2cccc2)cc1 (stereo not drawn) do in these assays?
NR2E3 ag-1: -58; NR2F2 inh: -35; NR2E3 ag-2: 1; SMARCA2 activ: 8.1*; GalR3 antag: 4; SMARCA2 conf: 5; GAL4-VP16 Luc: 10.0*

What do the screens show for `CC(C)(C)c1ccc(C(=O)Nc2cc(Cl)c(Cl)cc2C(=O)O)cc1`?
NR2F2 inh: 0

How did Cn1cnc([N+](=O)[O-])c1Sc1ncn[nH]1 do in these assays?
NR2E3 ag-1: -6; NR2F2 inh: 1; NR2E3 ag-2: -1; SMARCA2 activ: 8.3*; GalR3 antag: -6; SMARCA2 conf: 1; GAL4-VP16 Luc: 0

What do the screens show for `C=CCN1C(=O)[C@@H](CC(=O)NCc2cccc(C(F)(F)F)c2)[C@]2(C(=O)OCC)CCCCC/C=C/12`?
NR2F2 inh: -13; SMARCA2 activ: 3

What do the screens show for `CC1(C)CC(=O)C/C(=N\NC(=O)Cc2ccccc2)C1`?
NR2E3 ag-1: 29; NR2F2 inh: -6; NR2E3 ag-2: -1; SMARCA2 activ: 10*; GalR3 antag: -5; SMARCA2 conf: 1; GAL4-VP16 Luc: 1

Results for S=C(NCC1CCCCC1)OC1CCC12CCC(c1ccccc1)CC2 (stereo not drawn) ?
NR2F2 inh: -10; SMARCA2 activ: -1

What do the screens show for `Cc1ccc(-c2nnc(-c3cccs3)o2)cc1`?
NR2E3 ag-1: -144; NR2F2 inh: -29; NR2E3 ag-2: -3; SMARCA2 activ: 10.0*; GalR3 antag: -6; SMARCA2 conf: 8.2*; GAL4-VP16 Luc: 9.2*

Results for Cc1ccc2nc(-c3ccc(Cl)cc3)c(Cc3cccc(Cl)c3)n2c1 ?
NR2E3 ag-1: -75; NR2F2 inh: -47; SMARCA2 activ: 0; GalR3 antag: -8

Results for COc1ccc2oc(C(=O)OCC(=O)N3C(C)CCCC3C)c(C)c2c1 (stereo not drawn) ?
NR2E3 ag-1: -21; NR2F2 inh: -1; NR2E3 ag-2: 3; SMARCA2 activ: 0; GalR3 antag: -3

Results for Cc1c(NC(=O)C(C)OC(=O)c2cc(Cl)nc(Cl)c2)c(=O)n(-c2ccccc2)n1C (stereo not drawn) ?
NR2E3 ag-1: -16; NR2F2 inh: -7; NR2E3 ag-2: 0; SMARCA2 activ: -2; GalR3 antag: -2

Results for Cc1cccc(C)c1NC(=O)CN1CCN(C(=O)CNC(=O)c2ccc(-c3ccccc3)cc2)CC1 ?
NR2E3 ag-1: 5; NR2F2 inh: 23; SMARCA2 activ: -5; GalR3 antag: -7

What do the screens show for `Cc1ccc(/C=C/c2nnc(-c3cccs3)o2)cc1`?
NR2E3 ag-1: -201; NR2F2 inh: -58; NR2E3 ag-2: 1; SMARCA2 activ: 11*; GalR3 antag: -3; SMARCA2 conf: 3; GAL4-VP16 Luc: 9.0*

Results for Cc1cc(C)n2c(NC3CCCC3)c(-c3cc4ccccc4o3)nc2n1 ?
NR2E3 ag-1: -29; NR2F2 inh: -33; SMARCA2 activ: 8.6*; GalR3 antag: -5; SMARCA2 conf: 8.0*; GAL4-VP16 Luc: 6.7*

What do the screens show for `Cc1cccc2nc(CSc3nnc4ccccn34)cn12`?
NR2E3 ag-1: -76; NR2F2 inh: -47; NR2E3 ag-2: -3; SMARCA2 activ: 8.4*; GalR3 antag: -4; SMARCA2 conf: 9.9*; GAL4-VP16 Luc: 12*

What do the screens show for `Clc1ccc(/C=N/Nc2nc(Cl)nc3ccccc23)cc1`?
NR2E3 ag-1: -116; NR2F2 inh: -40; NR2E3 ag-2: -4; SMARCA2 activ: 12*; GalR3 antag: -6; SMARCA2 conf: 3; GAL4-VP16 Luc: 1

What do the screens show for `Cc1cccc(OCCn2c(=O)sc3ccccc32)c1`?
NR2E3 ag-1: -122; NR2F2 inh: -37; NR2E3 ag-2: 5; SMARCA2 activ: 9.0*; GalR3 antag: -2; SMARCA2 conf: 11*; GAL4-VP16 Luc: 10.0*

Results for Cc1cccc2nc(CSc3nnnn3-c3ccccc3)cn12 ?
NR2E3 ag-1: -7; NR2F2 inh: -4; NR2E3 ag-2: -2; SMARCA2 activ: -1; GalR3 antag: -2

What do the screens show for `CCOC(=O)C1C[C@@H](O)C=CC1=O` (stereo partly drawn)?
NR2F2 inh: 16

How did COc1cc(-c2nnc3sc(C4CCCCC4)nn23)cc(OC)c1OC do in these assays?
NR2E3 ag-1: 33; NR2E3 ag-2: -1

Results for COc1ccc(CCN(Cc2cccs2)S(=O)(=O)c2ccc(C)c(C)c2)cc1OC ?
NR2F2 inh: 32; SMARCA2 activ: -4

What do the screens show for `O=C(COC(=O)c1ccc(S(=O)(=O)N2CCCC2)cc1)Nc1cccc(F)c1`?
NR2E3 ag-1: -2; NR2F2 inh: -13; NR2E3 ag-2: -2; SMARCA2 activ: 10*; GalR3 antag: -4; SMARCA2 conf: 1; GAL4-VP16 Luc: 0

What do the screens show for `CCOc1ccccc1NC(=O)CSc1nc2ccccc2nc1N1CCCC1`?
NR2E3 ag-1: -22; NR2F2 inh: -3; NR2E3 ag-2: 2; SMARCA2 activ: 8.3*; SMARCA2 conf: -3; GAL4-VP16 Luc: 0

Results for Cc1cccc(-n2[nH]c3c4c(ccc3c2=O)C(=O)c2ccccc2C4=O)c1 ?
NR2E3 ag-1: -43; NR2F2 inh: 15; NR2E3 ag-2: -2; SMARCA2 activ: 8.3*; GalR3 antag: -7; SMARCA2 conf: -4; GAL4-VP16 Luc: 1

How did C=COC(=O)c1sc2nc(C)cc(C)c2c1N do in these assays?
NR2E3 ag-1: -34; NR2F2 inh: 4; NR2E3 ag-2: 1; SMARCA2 activ: 9.3*; GalR3 antag: -2; SMARCA2 conf: 11*; GAL4-VP16 Luc: 2

Results for COc1ccc2[nH]cc(C(C)c3ccccc3O)c2c1 (stereo not drawn) ?
NR2F2 inh: -8; SMARCA2 activ: -1
